Reference: ChEMBL document CHEMBL1944582, “Pyrazolopyridine Inhibitors of B-Raf(V600E). Part 1: The Development of Selective, Orally Bioavailable, and Efficacious Inhibitors” (ACS Med Chem Lett, 2011)
Converted amounts (≈) assume the structure as drawn.

Columns and labels:
[1] = tested on: Mus musculus; assay: Toxicity in human COLO205 cells xenografted mouse assessed as change in body weight at 100 mg/kg, po administered QD for 17 days; conditions: in vivo, 408 h
[2] = Plasma protein binding in CD-1 mouse; type: ADME, cell-free; conditions: read-out: PPB (converted)
[3] = AUC in CD-1 mouse at 100 mg/kg, po; type: ADME, organism-based; design: dose 100 mg/kg, route oral; conditions: plasma
Procedure, shortened: (§1)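 Single oral dose given to mice as a solution in 40% PEG400/10% ethanol/50% water, at 30 mg/kg or 100 mg/kg. Exposure is reported as AUC in μg h/mL.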

[4] = Oral bioavailability in CD-1 mouse at 100 mg/kg as a solution in 40%PEG400/10%ethanol/50% water; type: ADME, organism-based; conditions: in vivo
[5] = tested on: COLO 205; assay: Cytotoxicity against human COLO205 cells after 4 days by CellTiter-Glo assay; type: functional, cell-based; conditions: COLO 205, 96 h
[6] = Inhibition of CYP450 at 25 uM; type: ADME
[7] = Oral bioavailability in CD-1 mouse at 30 mg/kg as a solution in 40% PEG400/10%ethanol/50% water; type: ADME, organism-based; conditions: in vivo
[8] = tested on: Salmonella typhimurium; assay: Induction of mutagenesis in Salmonella Typhimurium by Ames test; type: toxicity, organism-based; conditions: salmonella enterica subsp. enterica serovar typhimurium
[9] = tested on: Mus musculus; assay: Toxicity in human COLO205 cells xenografted mouse assessed as change in body weight at 125 mg/kg, po administered QD for 20 days; conditions: in vivo, 480 h
[10] = AUC in CD-1 mouse at 30 mg/kg, po; type: ADME, organism-based; design: dose 30 mg/kg, route oral; conditions: plasma
Procedure, shortened: as §1

[11] = target: Voltage-gated inwardly rectifying potassium channel KCNH2 (Homo sapiens, UniProt Q12809); assay: Inhibition of human Erg at 100 uM
[12] = target: T1, Serine/threonine-protein kinase B-raf (Homo sapiens, UniProt P15056, V600E); assay: Inhibition of B-Raf V600E mutant-mediated Erk phosphorylation in human A375 cells after 1 hr by fluorescence analysis; type: cell-based, A-375
Procedure, shortened: (§2)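 Cells were not stimulated, and inhibition was read against their basal ERK phosphorylation. This was the mechanistic cellular assay, run in both Malme-3M and A375 lines.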

[13] = Aqueous solubility of the compound in phosphate buffer at pH 6.5 after 24 hrs by HPLC analysis; type: physicochemical
[14] = Aqueous solubility of the compound in phosphate buffer at pH 7.4 after 24 hrs by HPLC analysis; type: physicochemical
[15] = tested on: COLO 205; assay: Antitumor activity against human COLO205 cells xenografted in po dosed mouse assessed as tumor growth inhibition administered QD for 20 days; type: functional; conditions: COLO 205, po, 480 h
Procedure, shortened: (§3)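 Mice with established Colo205 xenografts received the spray-dried dispersion orally at ascending doses once daily for 17 or 20 days. Tumor growth inhibition is expressed as percent of vehicle control, and ED50 and ED90 are given in mg/kg.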

[16] = target: T1, Serine/threonine-protein kinase B-raf; assay: Inhibition of B-Raf V600E mutant-mediated Erk phosphorylation in human MALME-3M cells after 1 hr by fluorescence analysis; type: cell-based
Procedure, shortened: as §2

[17] = Oral bioavailability in CD-1 mouse at 2.5 to 80 mg/kg as formulation of 25% SDD; type: ADME, organism-based; conditions: in vivo
Procedure, shortened: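 Oral bridging PK in mice used a 25% amorphous spray-dried dispersion on HPMCAS polymer at 2.5, 10, 40 and 80 mg/kg. Bioavailability (F) was derived per dose. The earlier solution vehicle was 40% PEG400/10% ethanol/50% water, with select intravenous dosing.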

[18] = Oral bioavailability in CD-1 mouse at 100 mg/kg as formulation of 25% SDD; type: ADME, organism-based; conditions: in vivo
Procedure, shortened: (§4)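 Oral dosing in mice used a 25% amorphous spray-dried dispersion on HPMCAS polymer, given at 10, 30, 60 and 100 mg/kg. Oral bioavailability (F) was determined at each dose.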

[19] = target: T1, Serine/threonine-protein kinase B-raf; assay: Inhibition of full length human B-Raf V600E mutant expressed in baculovirus infected insect cells assessed as [gamma-33P]incorporation into MEK after 60 mins by scintillation counting
[20] = Oral bioavailability in CD-1 mouse at 60 mg/kg as formulation of 25% SDD; type: ADME, organism-based; conditions: in vivo
Procedure, shortened: as §4

[21] = Volume of distribution in CD-1 mouse; type: ADME, organism-based; conditions: in vivo
Procedure, shortened: (§5)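 Some compounds were also given intravenously to mice. Clearance is reported in mL/min/kg and volume of distribution in L/kg.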

[22] = Clearance in CD-1 mouse; type: ADME, organism-based; conditions: in vivo
Procedure, shortened: as §5

[23] = Oral bioavailability in CD-1 mouse at 10 mg/kg as formulation of 25% SDD; type: ADME, organism-based; conditions: in vivo
Procedure, shortened: as §4

[24] = tested on: COLO 205; assay: Antitumor activity against human COLO205 cells xenografted in po dosed mouse assessed as tumor growth inhibition administered QD for 17 days; type: functional; conditions: COLO 205, po, 408 h
Procedure, shortened: as §3

[25] = Oral bioavailability in CD-1 mouse at 30 mg/kg as formulation of 25% SDD; type: ADME, organism-based; conditions: in vivo
Procedure, shortened: as §4

T1 sequence (P15056 2-766 V600E limits assumed): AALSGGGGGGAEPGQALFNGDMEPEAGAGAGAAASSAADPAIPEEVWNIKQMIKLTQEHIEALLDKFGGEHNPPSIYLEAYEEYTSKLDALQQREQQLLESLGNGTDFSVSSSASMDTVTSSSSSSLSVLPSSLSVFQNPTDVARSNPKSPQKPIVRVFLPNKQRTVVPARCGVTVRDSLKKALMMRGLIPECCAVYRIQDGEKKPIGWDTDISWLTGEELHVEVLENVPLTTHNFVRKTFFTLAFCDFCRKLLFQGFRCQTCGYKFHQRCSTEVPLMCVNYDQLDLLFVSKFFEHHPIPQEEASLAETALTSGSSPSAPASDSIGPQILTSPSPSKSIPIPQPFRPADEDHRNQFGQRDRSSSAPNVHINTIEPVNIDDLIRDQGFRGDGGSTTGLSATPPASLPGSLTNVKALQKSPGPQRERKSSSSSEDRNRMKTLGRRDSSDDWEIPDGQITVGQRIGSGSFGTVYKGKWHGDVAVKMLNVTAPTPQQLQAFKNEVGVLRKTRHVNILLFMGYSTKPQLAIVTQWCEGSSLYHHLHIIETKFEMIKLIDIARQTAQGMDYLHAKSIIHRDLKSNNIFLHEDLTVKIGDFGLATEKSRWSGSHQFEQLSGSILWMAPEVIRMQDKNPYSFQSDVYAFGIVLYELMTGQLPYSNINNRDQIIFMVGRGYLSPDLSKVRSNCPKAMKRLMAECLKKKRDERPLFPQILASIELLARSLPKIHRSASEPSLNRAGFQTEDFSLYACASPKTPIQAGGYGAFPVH
Voltage-gated inwardly rectifying potassium channel KCNH2, sequence (Q12809 whole entry): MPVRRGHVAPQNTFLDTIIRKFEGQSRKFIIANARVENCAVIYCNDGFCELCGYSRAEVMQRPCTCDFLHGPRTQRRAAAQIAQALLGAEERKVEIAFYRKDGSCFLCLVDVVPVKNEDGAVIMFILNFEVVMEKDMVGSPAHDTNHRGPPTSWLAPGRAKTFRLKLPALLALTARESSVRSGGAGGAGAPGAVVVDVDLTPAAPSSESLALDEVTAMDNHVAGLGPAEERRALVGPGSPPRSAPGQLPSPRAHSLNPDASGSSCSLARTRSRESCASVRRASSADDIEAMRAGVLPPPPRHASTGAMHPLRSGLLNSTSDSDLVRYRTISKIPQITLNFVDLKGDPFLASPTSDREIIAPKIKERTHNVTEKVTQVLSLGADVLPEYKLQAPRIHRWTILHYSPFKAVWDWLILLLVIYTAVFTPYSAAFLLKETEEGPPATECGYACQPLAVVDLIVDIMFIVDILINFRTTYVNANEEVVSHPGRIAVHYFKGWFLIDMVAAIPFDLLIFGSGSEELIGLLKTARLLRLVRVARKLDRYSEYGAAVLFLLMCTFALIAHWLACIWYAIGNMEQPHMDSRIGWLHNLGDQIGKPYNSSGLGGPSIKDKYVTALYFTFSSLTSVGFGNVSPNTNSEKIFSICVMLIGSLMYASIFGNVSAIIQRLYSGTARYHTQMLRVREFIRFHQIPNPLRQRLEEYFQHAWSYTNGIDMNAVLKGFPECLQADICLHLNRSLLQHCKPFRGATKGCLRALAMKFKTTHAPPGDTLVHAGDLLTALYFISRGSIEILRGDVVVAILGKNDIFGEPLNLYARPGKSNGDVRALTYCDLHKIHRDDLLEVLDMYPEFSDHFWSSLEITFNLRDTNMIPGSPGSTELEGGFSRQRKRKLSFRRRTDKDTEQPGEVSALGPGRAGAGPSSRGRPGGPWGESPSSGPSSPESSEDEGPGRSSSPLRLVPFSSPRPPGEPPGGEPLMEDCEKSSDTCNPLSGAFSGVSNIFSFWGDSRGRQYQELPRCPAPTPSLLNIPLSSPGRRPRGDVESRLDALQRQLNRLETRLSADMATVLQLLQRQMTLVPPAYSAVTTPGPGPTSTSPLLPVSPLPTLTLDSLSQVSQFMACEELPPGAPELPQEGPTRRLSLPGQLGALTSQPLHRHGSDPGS

| Structure (SMILES) | fraction unbound [2] | bioavailability [7] | AUC [10] | IC50 [12] | solubility at 24 h [13] | solubility at 24 h [14] | IC50 [16] | IC50 [19] | Vd [21] | clearance [22] | also measured |
| --- | --- | --- | --- | --- | --- | --- | --- | --- | --- | --- | --- |
| CCCS(=O)(=O)Nc1ccc(F)c(C(=O)Nc2cnc3[nH]nc(OC)c3c2)c1F | 0.026 | 48% | 190 µg·h/mL | 150 nM | 4 µg/mL (≈ 9.4 µM) | 9 µg/mL (≈ 21.2 µM) | 19 nM | – | – | – | Activity [1]: Non-toxic; AUC [3]: 664 µg·h/mL; bioavailability [4]: 51%; EC50 [5]: 80 nM; inhibition (INH) [6]: Not Active; Activity [8]: Non-toxic; Activity [9]: Non-toxic; inhibition (INH) [11]: Not Active; ED50 [15]: 20 mg/kg; ED90 [15]: 80 mg/kg; bioavailability [17]: 19% |
| CCCS(=O)(=O)Nc1ccc(Cl)c(C(=O)Nc2cnc3[nH]nc(OC)c3c2)c1F | 0.009 | 53% | 1080 µg·h/mL | 240 nM | < 1 µg/mL | 2 µg/mL (≈ 4.53 µM) | 20 nM | 1.7 nM | 0.11 L/kg | 1 mL/min/kg | bioavailability [18]: 13%; Activity [1]: Non-toxic; bioavailability [20]: 19%; AUC [3]: 50.7 µg·h/mL; bioavailability [4]: 1.2%; EC50 [5]: 70 nM; inhibition (INH) [6]: Not Active; Activity [8]: Non-toxic; Activity [9]: Non-toxic; inhibition (INH) [11]: Not Active; bioavailability [23]: 53%; ED50 [24]: 11 mg/kg; ED90 [24]: 50 mg/kg; bioavailability [25]: 28% |
| CCCS(=O)(=O)Nc1ccc(F)c(C(=O)Nc2cnc3[nH]ccc3c2)c1F | 0.021 | 76% | 200 µg·h/mL | 290 nM | 1 µg/mL (≈ 2.54 µM) | 4 µg/mL (≈ 10.1 µM) | 94 nM | 38 nM | 0.2 L/kg | 1.9 mL/min/kg | – |
| CCCS(=O)(=O)Nc1ccc(F)c(C(=O)Nc2cnc3[nH]ncc3c2)c1F | 0.129 | 100% | 40 µg·h/mL | 430 nM | 80 µg/mL (≈ 202 µM) | 150 µg/mL (≈ 379 µM) | 62 nM | 17 nM | 0.68 L/kg | 15 mL/min/kg | – |
| CCCS(=O)(=O)Nc1ccc(F)c(C(=O)Nc2cnc3[nH]nc(Br)c3c2)c1F | 0.016 | – | 52.5 µg·h/mL | 260 nM | 1 µg/mL (≈ 2.11 µM) | 3 µg/mL (≈ 6.33 µM) | 44 nM | 4 nM | – | – | – |
| CCCS(=O)(=O)Nc1ccc(F)c(C(=O)Nc2cnc3[nH]nc(C)c3c2)c1F | 0.101 | – | 18.3 µg·h/mL | 830 nM | 380 µg/mL (≈ 928 µM) | 740 µg/mL (≈ 1810 µM) | 86 nM | 12 nM | – | – | – |
| CCCS(=O)(=O)Nc1ccc(F)c(C(=O)Nc2cnc3[nH]cc(Br)c3c2)c1F | 0.006 | 71% | 49 µg·h/mL | 190 nM | < 1 µg/mL | < 1 µg/mL | 39 nM | 3.4 nM | 0.24 L/kg | 7.2 mL/min/kg | – |
| CCCS(=O)(=O)Nc1ccc(F)c(C(=O)Nc2cccnc2)c1F | – | – | – | > 3000 nM | – | – | 6700 nM | 3900 nM | – | – | – |
| CCCS(=O)(=O)Nc1ccc(F)c(C(=O)Nc2ccc(N)nc2)c1F | – | – | – | > 3000 nM | – | – | 2400 nM | 920 nM | – | – | – |
| CCCS(=O)(=O)Nc1ccc(F)c(C(=O)Nc2cnc(N)c(Br)c2)c1F | – | – | – | 1200 nM | – | – | 310 nM | – | – | – | – |
| CCCS(=O)(=O)Nc1ccc(F)c(C(=O)Nc2cnc3[nH]cnc3c2)c1F | – | – | – | > 3000 nM | – | – | 2400 nM | 61 nM | – | – | – |
| CCCS(=O)(=O)Nc1ccc(F)c(C(=O)Nc2cnc3[nH]nc(N(C)C)c3c2)c1F | 0.092 | – | 1.09 µg·h/mL | 650 nM | 290 µg/mL (≈ 661 µM) | 450 µg/mL (≈ 1030 µM) | 40 nM | 8.2 nM | – | – | – |
| CCCS(=O)(=O)Nc1ccc(Cl)c(C(=O)Nc2cnc3[nH]ncc3c2)c1F | 0.029 | 67% | 147 µg·h/mL | 560 nM | 15 µg/mL (≈ 36.4 µM) | 48 µg/mL (≈ 117 µM) | 56 nM | 6.3 nM | 0.17 L/kg | 2.3 mL/min/kg | – |
| CCCS(=O)(=O)Nc1ccc(F)c(C(=O)c2c[nH]c3ncc(-c4ccc(Cl)cc4)cc23)c1F [VEMURAFENIB] | – | – | – | – | – | – | – | – | – | – | EC50 [5]: 240 nM |
